From ChEMBL document CHEMBL5252546, “Salutaxel, a Conjugate of Docetaxel and a Muramyl Dipeptide (MDP) Analogue, Acts as Multifunctional Prodrug That Inhibits Tumor Growth and Metastasis” (J Med Chem, 2018)
The source made the active and inactive calls. No cut-off for these calls is given here.

Legend:
[1] = MRT (0 to infinity) in rat at 2 mg/kg,iv measured upto 24 hrs; format: ADME, organism-based; settings: in vivo
[2] = MRT (0 to infinity) in male Beagle dog at 1 mg/kg,iv measured upto 24 hrs; format: ADME, organism-based, Canis lupus familiaris; settings: in vivo
[3] = Half life in mouse tumor implanted with mouse 4T1 cells at 10 mg/kg,iv measured upto 72 hrs; format: ADME, organism-based, Neoplasm
Cytochrome P450 2C19 = Cytochrome P450 2C19 (Homo sapiens, UniProt P33261); assay: Inhibition of CYP2C19 in human liver microsomes using probe substrate at 0.1 to 100 uM in presence of NADPH; format: ADME, Microsome; settings: dose 0.1-100 µM
[4] = Tmax in female rat at 2 mg/kg,iv measured upto 24 hrs; format: ADME, organism-based; settings: in vivo
[5] = AUC (0-infinity) in rat at 4 mg/kg,iv measured upto 24 hrs; format: ADME, organism-based; parameters: dose 4 mg/kg, time < 24 hrs, route iv; settings: in vivo
Outline: (§1)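 Single iv dose: rats 2, 4 or 8 mg/kg by intravenous injection; Beagle dogs 1, 2 or 4 mg/kg by intravenous infusion. Plasma concentration–time data were analysed by sex and pooled. Reported parameters: Cmax, Tmax, AUC0−t, AUC0−∞, MRT0−∞, t1/2, CL, Vss, given as mean ± SD.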

[6] = AUC (0-infinity) in female rat at 8 mg/kg,iv measured upto 24 hrs; format: ADME, organism-based; parameters: dose 8 mg/kg, time < 24 hrs, route iv; settings: in vivo; outline: as §1
[7] = Drug metabolism in rat plasma assessed as metabolite docetaxel formation at 4 mg/kg,iv measured after 24 hrs; format: ADME, organism-based; settings: in vivo
4T1 [8] = assay: Antitumor activity against mouse 4T1 cells implanted in BALB/c mouse assessed as decrease in MMP9 mRNA expression in lung at 20 mg/kg,iv administrated qd for 2 days by qRT-PCR analysis; format: functional, organism-based; settings: time 2.0 day
Outline: (§2)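 Day 19 after 4T1 implantation, mice randomised into five groups; iv vehicle or 20 mg/kg plus ip C12-iE-DAP (50 μg/mouse) and MDP (100 μg/mouse) once daily for 2 days; killed after 48 h; lung mRNA for MMP8, MMP9, PROK2, S100A8, S100A9 and IL-1β by qPCR; mean ± SEM.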

[9] = Stability in rat plasma assessed as compound remaining at 40 uM incubated for 6 hrs; format: ADME, cell-free
4T1 [10] = assay: Antitumor activity against mouse 4T1 cells implanted in BALB/c mouse assessed as decrease in tumor MMP9 expression level at 5 to 20 mg/kg,iv administrated once per week for 4 weeks by western blot assay; format: functional, organism-based; settings: dose 5-20 mg/kg
Outline: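 4T1 fat-pad model in BALB/c mice, iv once weekly for 4 weeks; MMP9, MMP2 and NOD1 in spleen, lung and tumour by western blot, β-actin loading control; bands averaged over five mice per group, representative of two independent experiments.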

[11] = Drug distribution in rat kidney at 4 mg/kg,iv measured by 0.25 hrs; format: ADME, organism-based; settings: in vivo
Outline: (§3)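 Rats received 4 mg/kg iv. Parent drug and released docetaxel were assayed in tissues and plasma from the first sampling at 0.25 h to 24 h. The lower limit of quantitation was 200 ng/g.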

[12] = Half life in Beagle dog at 1 mg/kg,iv measured upto 24 hrs; format: ADME, organism-based, Canis lupus familiaris; settings: in vivo
[13] = Drug metabolism in rat hepatocytes assessed as docetaxel metabolite formation at 20 uM incubated for 180 mins; format: ADME, cell-based, Hepatocyte; settings: 3 h
[14] = Stability in human hepatocyte assessed as compound remaining at 3 uM incubated upto 120 mins; format: ADME, cell-based; settings: hepatocytes, 2 h
4T1 [15] = assay: Antitumor activity against mouse 4T1 cells xenografted with BALB/c mouse assessed as decrease in lung metastasis at 10 mg/kg,iv administrated once per week for 4 weeks; format: functional, organism-based
Outline: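 4T1 cells injected into the mammary fat pad of BALB/c mice; iv saline vehicle or 5, 10 or 20 mg/kg once weekly for 4 weeks; body weight, tumour volume, tumour weight, lung metastatic nodule count and metastasis score recorded; n = 10, mean ± SEM, ANOVA and Student's t test.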

[16] = AUC (0-t) in female Beagle dog at 1 mg/kg,iv measured upto 24 hrs; format: ADME, organism-based, Canis lupus familiaris; parameters: dose 1 mg/kg, time < 24 hrs, route iv; settings: in vivo; outline: as §1
[17] = Cmax in mouse tumor implanted with mouse 4T1 cells at 10 mg/kg,iv measured upto 72 hrs; format: ADME, organism-based, Neoplasm; parameters: time < 72 hrs, dose 10 mg/kg, route iv
Outline: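 BALB/c mice carried 4T1 cells implanted in the mammary fat pad and received a single iv dose of 10 mg/kg. Parent drug and released docetaxel were assayed in plasma and tumor tissue up to 72 h. Parameters came from noncompartmental analysis, n = 6, mean ± SD.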

[18] = Drug concentration in plasma of Beagle dog assessed as docetaxel concentration at 1 to 4 mg/kg,iv measured upto 24 hrs; format: ADME, organism-based, Canis lupus familiaris; settings: in vivo, dose 1-4 mg/kg
Outline: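 Beagle dogs were given a single iv infusion at 1, 2 or 4 mg/kg. Plasma parent drug and released docetaxel were followed over time. Cmax, Tmax, AUC, MRT, t1/2, CL and Vss were reported by sex and for all dogs combined.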

[19] = Drug distribution in rat lung at 4 mg/kg,iv measured by 0.25 hrs; format: ADME, organism-based; settings: in vivo; outline: as §3
[20] = Half life in female Beagle dog at 4 mg/kg,iv measured upto 24 hrs; format: ADME, organism-based, Canis lupus familiaris; settings: in vivo
[21] = Chronic toxicity in male Sprague-Dawley rat at 2 to 8 mg/kg,iv administered once per week for 30 days; format: organism-based; settings: in vivo, 720 h, dose 2-8 mg/kg, time 30 day
Outline: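 Long-term toxicity: rats given iv 2, 4 or 8 mg/kg and dogs 3, 6 or 18 mg/kg once weekly over 30 days; toxicokinetics recorded; highest non-severely toxic dose determined by sex.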

[22] = Half life in female rat at 8 mg/kg,iv measured upto 24 hrs; format: ADME, organism-based; settings: in vivo
[23] = AUC (0-t) in female Beagle dog at 4 mg/kg,iv measured upto 24 hrs; format: ADME, organism-based, Canis lupus familiaris; parameters: dose 4 mg/kg, time < 24 hrs, route iv; settings: in vivo; outline: as §1
4T1 [24] = assay: Antitumor activity against mouse 4T1 cells implanted in BALB/c mouse assessed as decrease in PROK2 mRNA expression in lung at 20 mg/kg,iv administrated qd for 2 days by qRT-PCR analysis; format: functional, organism-based; settings: time 2.0 day; outline: as §2
[25] = Volume of distribution at steady state in male rat at 8 mg/kg,iv measured upto 24 hrs; format: ADME, organism-based; settings: in vivo, read-out: Vdss
[26] = Drug excretion in rat urine at 4 mg/kg,iv measured upto 72 hrs; format: ADME, organism-based; settings: read-out: Drug excretion
[27] = MRT in mouse plasma implanted with mouse 4T1 cells at 5.7 mg/kg,iv measured upto 72 hrs; format: ADME, organism-based
4T1 [28] = assay: Antitumor activity against mouse 4T1 cells implanted in BALB/c mouse assessed as decrease in lung injury at 5.7 mg/kg,iv administrated once per week for 4 weeks in presence of MDA-205 by H and E staining based assay; format: functional, organism-based
Outline: (§4)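 BALB/c mice bearing orthotopic mammary fat pad 4T1 tumors, dosed iv weekly for 4 weeks with saline vehicle as control. Lung sections stained with hematoxylin and eosin and examined by light microscopy at 40× for metastasis, inflammatory infiltration and alveolar wall thickening.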

4T1 [29] = assay: Antitumor activity against mouse 4T1 cells implanted in BALB/c mouse assessed as decrease in lung metastasis at 5.7 mg/kg,iv administrated once per week for 4 weeks by H and E staining based assay; format: functional, organism-based; outline: as §4
4T1 [30] = assay: Antitumor activity against mouse 4T1 cells xenografted with BALB/c mouse assessed as decrease in tumor volume at 5.7 mg/kg,iv administrated once per week for 4 weeks; format: functional, organism-based
Outline: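 4T1 cells injected into mammary fat pads of BALB/c mice. Dosing iv once per week for 4 weeks, saline vehicle; single-agent arms were given alone or with the peptide component (5b or 6). Endpoints were body weight, tumour volume, tumour weight, lung metastatic nodule count and lung metastasis score. Mean ± SEM, n = 10; ANOVA and Student's t test.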

Sequence of Cytochrome P450 2C19 (P33261 whole entry): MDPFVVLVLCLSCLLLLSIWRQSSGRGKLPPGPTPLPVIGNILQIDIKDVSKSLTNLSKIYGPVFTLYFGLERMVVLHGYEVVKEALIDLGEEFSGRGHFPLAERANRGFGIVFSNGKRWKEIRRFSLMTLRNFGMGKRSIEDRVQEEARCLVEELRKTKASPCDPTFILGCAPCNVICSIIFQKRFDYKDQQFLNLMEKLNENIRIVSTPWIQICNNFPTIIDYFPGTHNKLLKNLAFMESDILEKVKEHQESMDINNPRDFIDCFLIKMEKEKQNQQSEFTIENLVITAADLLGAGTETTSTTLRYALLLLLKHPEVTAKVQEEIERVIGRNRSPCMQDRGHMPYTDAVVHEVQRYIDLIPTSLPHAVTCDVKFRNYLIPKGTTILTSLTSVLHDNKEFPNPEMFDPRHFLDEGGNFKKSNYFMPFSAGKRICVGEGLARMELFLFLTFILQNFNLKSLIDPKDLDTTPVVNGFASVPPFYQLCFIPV

**Q.** For `CC(=O)O[C@@]12CO[C@@H]1C[C@H](O)[C@@]1(C)C(=O)[C@H](O)C3=C(C)[C@@H](OC(=O)[C@H](OC(=O)CCC(=O)NCCCC[C@H](NC(=O)CC[C@@H](NC(=O)[C@H](C)NC(=O)/C=C/c4ccc(F)cc4Cl)C(N)=O)C(=O)O)[C@@H](NC(=O)OC(C)(C)C)c4ccccc4)C[C@@](O)([C@@H](OC(=O)c4ccccc4)[C@H]21)C3(C)C`, which MRT inf [1] is on record?
**A.** 11.3 min

**Q.** And the MRT inf [2]?
**A.** 12.1 min

**Q.** And the half-life [3]?
**A.** 93.6 min

**Q.** And the “inhibition (INH)” value (Cytochrome P450 2C19)?
**A.** Not Active

**Q.** And the Tmax [4]?
**A.** 4.98 min

**Q.** What about the AUC(0-inf) [5] of the same compound?
**A.** 16900 ng·h/mL

**Q.** And the AUC(0-inf) [6]?
**A.** 39400 ng·h/mL

**Q.** And the Drug metabolism [7]?
**A.** Metabolite_Detected

**Q.** What about the Activity (4T1 [8]) of the same compound?
**A.** Active

**Q.** What about the Stability [9] of the same compound?
**A.** Stable

**Q.** What about the Activity (4T1 [10]) of the same compound?
**A.** inactive

**Q.** What about the Drug uptake [11] of the same compound?
**A.** Active

**Q.** And the half-life [12]?
**A.** 21.3 min

**Q.** And the Drug metabolism [13]?
**A.** Metabolite_Detected

**Q.** What about the Stability [14] of the same compound?
**A.** Stable

**Q.** What about the Activity (4T1 [15]) of the same compound?
**A.** Active

**Q.** And the AUC(0-t) at 24 h [16]?
**A.** 1590 ng·h/mL

**Q.** What about the Cmax [17] of the same compound?
**A.** 140 nM

**Q.** What about the Drug uptake [18] of the same compound?
**A.** 0.23%

**Q.** What about the Drug uptake [19] of the same compound?
**A.** Active

**Q.** And the half-life [20]?
**A.** 33.8 min

**Q.** And the Activity [21]?
**A.** Toxic

**Q.** What about the half-life [22] of the same compound?
**A.** 15.2 min

**Q.** What about the AUC(0-t) at 24 h [23] of the same compound?
**A.** 20300 ng·h/mL

**Q.** And the Activity (4T1 [24])?
**A.** Active

**Q.** And the Vd [25]?
**A.** 0.096 L/kg

**Q.** And the dose excreted at 72 h [26]?
**A.** 9.38%

**Q.** Which results are given for `CC(=O)O[C@@]12CO[C@@H]1C[C@H](O)[C@@]1(C)C(=O)[C@H](O)C3=C(C)[C@@H](OC(=O)[C@H](O)[C@@H](NC(=O)OC(C)(C)C)c4ccccc4)C[C@@](O)([C@@H](OC(=O)c4ccccc4)[C@H]21)C3(C)C` [DOCETAXEL ANHYDROUS]?
**A.** MRT [27]: 137 min; Activity (4T1 [28]): Active; Activity (4T1 [29]): Active; Activity (4T1 [30]): Active
